The list is not random: actives were taken first. Their share in the collection is about 1.6%.
Neddylation inh: cullin neddylation inhibition. P61081+Q13564. hit rate 0.58% among 360,000. calls only at 25 µM. TR-FRET cullin neddylation, biochemical; in the data active = inhibition above about 36%
Target sequence (P61081 whole entry, looked up): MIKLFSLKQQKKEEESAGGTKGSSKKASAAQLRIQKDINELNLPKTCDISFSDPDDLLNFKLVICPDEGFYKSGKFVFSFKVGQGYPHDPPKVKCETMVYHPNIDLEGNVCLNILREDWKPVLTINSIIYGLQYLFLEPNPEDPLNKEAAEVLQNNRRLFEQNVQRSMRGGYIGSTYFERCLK
Target sequence (Q13564 whole entry, looked up): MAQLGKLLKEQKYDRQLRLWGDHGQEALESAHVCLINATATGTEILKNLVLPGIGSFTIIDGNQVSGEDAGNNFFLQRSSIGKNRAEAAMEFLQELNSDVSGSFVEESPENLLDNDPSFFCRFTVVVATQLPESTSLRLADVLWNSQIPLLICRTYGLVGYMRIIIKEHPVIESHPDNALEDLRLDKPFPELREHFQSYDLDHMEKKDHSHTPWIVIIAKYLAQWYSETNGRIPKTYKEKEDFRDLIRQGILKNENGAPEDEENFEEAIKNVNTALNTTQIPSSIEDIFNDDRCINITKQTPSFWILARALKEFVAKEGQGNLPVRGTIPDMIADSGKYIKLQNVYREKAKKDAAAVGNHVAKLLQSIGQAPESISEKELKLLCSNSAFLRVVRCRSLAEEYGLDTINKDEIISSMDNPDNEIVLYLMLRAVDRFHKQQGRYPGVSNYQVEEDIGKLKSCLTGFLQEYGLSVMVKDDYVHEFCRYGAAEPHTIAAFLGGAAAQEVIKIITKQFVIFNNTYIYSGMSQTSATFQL
proCasp3 act: activators of human procaspase-3; P42574; recombinant procaspase-3 D3A, Ac-DEVD-pNA absorbance 405 nm; activation, % at 8.5 µM; hit rate 0.11% among 330,000; AID 463141;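 active = activation above the mean of all tested compounds plus 3 SD, cut at about 21% in these data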
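Assay system: Procaspase-3 D3A mutant, all three cleavage aspartates alanine. Buffer or medium: Zinc-free HEPES saline buffer with Triton X-100. Times: 1 h compound preincubation, 2 h substrate hydrolysis at 25 °C. Measured by: 405 nm absorbance of p-nitroaniline, reads at 0 and 120 min. Read-out basis: percent activation relative to control range. Replicates: singlicate.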
proKLK7 act: activates the human kallikrein-7 zymogen | P49862 | purified proKLK7, EDANS-DABCYL substrate fluorescence; 100% is mature enzyme control, 0% vehicle | activation, % at 7 µM | hit rate 0.9% among 370,000 | AID 652039;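 active = activation above the mean of all tested compounds plus 3 SD, computed per campaign excluding outliers beyond control limits, cut at about 13% in these data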
proCasp7 act: counter-screen: procaspase-7 (human) activation; P55210; recombinant procaspase-7, Ac-DEVD-pNA absorbance 405 nm; D23A/D198A/D206A triple mutant, cannot self-cleave; scale: DMSO 0, 5 µM enzyme 100; activation, % at 8.5 µM; hit rate 0.093% among 330,000; AID 463210;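 active = percent activation above the screen-wide mean plus 3 SD, cut at about 25% in these data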
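Assay system – Uncleavable procaspase-7 mutant enzyme · Quantity – 2 µM procaspase-7 mutant as dispensed · Times – 1 h preincubation, 2 h reaction · Dosing – single nominal 8.5 µM compound dose, 0.8% DMSO final · Buffer or medium – Zinc-free 50 mM HEPES buffer, pH 7.4, with NaCl and Triton X-100 · Detection – Epi-absorbance of released pNA at 405 nm, two timepoints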
PC3 dual counter: counter-screen: procaspase-3 (human) activation; shares compounds with proCasp7 act; recombinant PC-3 D3A, Ac-DEVD-pNA absorbance 405 nm; aspartates 9, 28, 175 changed to alanine; 100% = enzyme control; activation, % at 8.5 µM; 290 tested, under 10 active;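 active = mean percent activation across triplicates above a set limit taken from the earlier primary procaspase-3 screen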
PC7 dual conf: confirmation of dual procaspase activators: human procaspase-7 activation; AID 493115; recombinant procaspase-7, Ac-DEVD-pNA absorbance 405 nm; D23A/D198A/D206A mutant that cannot self-cleave; 290 tested, under 10 active; shares compounds with proCasp7 act; activation, % at 8.5 µM;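 active = mean activation above a set limit carried over from the earlier primary screen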
A number is an active result; i = inactive; nt = no result shown.

SMILES	Neddylation inh	proCasp3 act	proKLK7 act	proCasp7 act	PC3 dual counter	PC7 dual conf
COc1ccccc1[C@H]1C(c2ccccc2)=NN(c2ccccc2)[C@@H]1CO	nt	25	nt	50	i	i
CCc1ccc(CN(C)Cc2nc(-c3cccc(Cl)c3)no2)nc1	i	i	i	i	nt	nt
CCCCCCc1cc2cc(S(=O)(=O)c3ccc(C)cc3)c(=O)oc2cc1O	nt	85.6	i	31.1	i	i
COc1ccc(-n2c(N)c(C(=O)NCc3ccco3)c3nc4ccccc4nc32)cc1	nt	i	i	44	i	i
COC(=O)C1=NN(c2ccc(Cl)cc2)C2C(=O)N(c3ccccc3OC)C(=O)C12 (stereo not given)	nt	i	i	30.2	i	i
CC(=O)Nc1ccc(O)c(-c2nc3ccccc3s2)c1	i	i	i	35.8	i	i
C=CCNc1cccc2c1S(=O)(=O)N[C@H](CC(C)C)CO2	nt	nt	i	nt	nt	nt
COc1ccc(C(C(=O)NCc2ccccc2)N(C(=O)c2snc(C(N)=O)c2N)c2ccccc2OC)cc1 (stereo not given)	nt	i	i	29	i	i
COc1cccc(NC(=O)CN(C)C(=O)c2c(C)noc2C)c1	i	i	i	i	nt	nt
Cc1cc(C)c(C#N)c(OCC(=O)c2ccc(Br)cc2)n1	i	i	i	46	i	i
C=CCNC1=C(Cl)C(=O)N(c2cccc(Cl)c2Cl)C1=O	i	i	i	32	i	i
COC(=O)c1ccccc1NC(=O)NCC1CCN(Cc2ccc(OC)cc2)CC1	nt	nt	i	nt	nt	nt
COc1cccc(/C=C/C(=O)NNC(=O)c2ccccc2)c1OC	i	i	i	i	nt	nt
Cc1ccc(-c2cc(-c3ccc(F)cc3)nc(N)c2C#N)o1	nt	41.9	i	49.6	i	i
CC(C)(C)NC(=O)COC(=O)c1ccccc1Nc1ccc(SC(F)F)cc1	i	i	i	i	nt	nt
NS(=O)(=O)c1ccc(N2N=C(c3ccccc3)CC2c2ccccc2Cl)cc1 (stereo not given)	nt	47	i	80	i	i
Cc1nc2ccc(NC(=S)NCCCO)cc2nc1C	nt	i	i	i	nt	nt
CCOC(=O)C(=CNc1ccc(C(F)(F)F)cc1)C(=O)OCC	i	i	i	i	nt	nt
O=C(Nc1ccc2c(c1)OCCO2)c1coc2ccccc2c1=O	i	i	i	36.0	i	i
N#Cc1cc2cc3c(cc2nc1N1CCCCC1)OCCO3	i	i	i	38	i	i
COc1cccc(CN2CC(C(=O)NC3CCCCCC3)CCC2=O)c1 (stereo not given)	i	i	i	i	nt	nt
Cc1cc(=O)c2c(=O)[nH][nH]c2[nH]1	i	nt	i	nt	nt	nt
S=c1[nH]nc(-c2ccncc2)n1/N=C/C=C/c1ccco1	i	i	i	i	nt	nt
O=C(COC(=O)c1ccc(O)cc1)Nc1cc(C(F)(F)F)ccc1N1CCOCC1	i	i	i	i	nt	nt
O=C(CSc1nnc(-c2cccnc2)n1-c1ccc(Cl)cc1)c1ccc2ccccc2c1	nt	nt	i	nt	nt	nt
SMILES	Neddylation inh	proCasp3 act	proKLK7 act	proCasp7 act	PC3 dual counter	PC7 dual conf
Cc1cccc(/C=N/NC(=O)c2ccc(NC(=O)c3ccccc3C)cc2)n1	i	i	i	34.3	i	i
CCOc1ccc(C2C3=C(CC(C)(C)CC3=O)N(CC(=O)O)C3=C2C(=O)CC(C)(C)C3)cc1OCC	i	i	i	i	nt	nt
NC(N)=NC(=O)c1nc(Cl)c(N2CCCCCC2)nc1N	i	i	i	i	nt	nt
COc1ccc(C)cc1S(=O)(=O)Nc1cccc(C)c1	i	i	i	i	nt	nt
COc1ccc(C2=NOC(C(=O)N(C)Cc3ccccc3)C2)cc1 (stereo not given)	i	i	i	i	nt	nt
O=S(=O)(c1ccc(C(F)(F)F)cc1)N1CCCc2nc(-c3ccc(Br)cc3)ccc21	nt	nt	i	nt	nt	nt
COc1c2ccccc2c(OC)c2ccccc12	i	81.1	i	63.5	i	i
Cc1ccc(C(=O)NCC(=O)OCC(=O)Nc2ccccc2C#N)s1	i	i	i	i	nt	nt
C/C(=N\NC(=O)C1CC1)c1ccc(NC(=O)c2ccc(Br)o2)cc1	nt	i	i	i	nt	nt
CCC(C)Sc1cc(-c2nc3ccc(C)cn3c2NCc2ccccc2)ccc1OC (stereo not given)	nt	22	i	28	i	i
COc1ccc(Nc2ncc(C(=O)N3CCN(c4ccc(F)cc4)CC3)c3ccccc23)cc1	nt	i	i	26.8	i	i
O=c1[nH]c(N/N=C/c2ccc(O)cc2)nc2ccccc12	i	27	i	34	i	i
COc1ccc(-n2c(N)c(C(=O)NCc3ccco3)c3nc4ccccc4nc32)cc1OC	i	i	i	32	i	i
COc1ccc(C2CC(c3ccc(C(F)(F)F)cc3)=NN2c2ccc(S(N)(=O)=O)cc2)cc1 (stereo not given)	nt	22.5	i	28.2	i	i
O=C(Nc1ccc(O)c(-c2nc3ccccc3s2)c1)C1=COCCO1	i	i	i	31.9	i	i
NS(=O)(=O)c1ccc(N2N=C(c3ccccc3)CC2c2ccccc2)cc1 (stereo not given)	i	37	i	63	i	i
CCc1ccc(C2=NN(c3ccc(S(N)(=O)=O)cc3)C(c3ccc(F)cc3)C2)cc1 (stereo not given)	nt	59	i	27	i	i
COc1ccc(-c2cc(NCCc3ccncc3)n3ncnc3n2)cc1	i	i	i	i	nt	nt
COc1ccc(-c2nc3ccccc3nc2-c2ccc(OC)cc2)cc1	nt	32	i	33	i	i
COc1ccc(Nc2oc(-c3cccs3)nc2C#N)cc1	nt	i	i	53	i	i
CCCOc1ccc(S(=O)(=O)n2cc(F)c(=O)[nH]c2=O)cc1	i	i	i	i	nt	nt
CC(=O)Nc1ccc(C2=NN(c3ccccc3)C(c3cccs3)C2)cc1 (stereo not given)	nt	157.4	i	126.2	i	i
COC(=O)C1=C(C)NC(=O)NC1c1ccc(N2CCC(c3ccccc3)=N2)cc1 (stereo not given)	nt	84.8	i	37.6	i	i
O=C(Nc1ccc(-c2nc3ccccc3s2)c(O)c1)C1=COCCO1	i	i	i	i	nt	nt
N#Cc1c(N)nc2c(c1-c1ccc3c(c1)OCO3)CCc1ccccc1-2	i	i	i	30	i	i

From PubChem
